An excerpt weighted towards active compounds, which were near 2.9% of everything screened.
SUMO Mot1 rescue: SUMOylation pathway inhibition by Mot1-301 growth rescue; growth rescue, % at 18.8 µM; S. cerevisiae Mot1-301 growth rescue, ATP luminescence, 38.5C; percent above DMSO median, 100 means doubled; hit rate 1% among 320,000;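 active = every valid replicate shows activation above 250% relative to neutral control wells; inactive = the rest, any valid replicate at or below 250%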;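 note: OY570 slx delta 5 strain wells were the positive control but not used for scaling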
VIM-2 inhibitor: inhibitors of Pseudomonas aeruginosa VIM-2 metallo-beta-lactamase; purified VIM-2, nitrocefin hydrolysis, epi-absorbance fluorescence; inhibition, % at 5.6 µM; hit rate 0.89% among 290,000; AID 1527;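 active = inhibition above the mean of all tested compounds plus 3 SD, cutoff set per screening run, cut at about 7.5% in these data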;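 note: red hydrolysis product quenches plate fluorescence so inhibitors raise well fluorescence; 0% = enzyme with DMSO and 100% = DMSO without enzyme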
NALP3 yeast inh: blocks the NALP3 inflammasome reconstituted in yeast; Yeast reconstituted NLRP3/ASC/caspase-1, beta-gal luminescence, 24 h; inhibition, % at 10 µM; hit rate 0.39% among 330,000; AID 2825;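 active = inhibition of 50% or more; inactive = inhibition below 50%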;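 note: plate controls were induced DMSO wells for no effect and uninduced yeast grown without galactose for full effect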
NALP1 yeast inh: NALP1 inhibition | S. cerevisiae NALP1/ASC/caspase-1 growth, X-gal OD620, 72 h | inhibition, % at 10 µM | AID 2071 | hit rate 0.61% among 280,000; in the data active = inhibition mostly above about 24%, no sharp cut-off; inactive = mostly below about 32%
IMP-1 inhibitor: blocks Pseudomonas aeruginosa IMP-1 metallo-beta-lactamase; purified IMP-1, nitrocefin hydrolysis, epi-absorbance fluorescence; hit rate 0.45% among 290,000; inhibition, % at 5.6 µM;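 active = inhibition above the mean plus 3 SD of all compounds in the same screening run, cut at about 4.5% in these data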;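 note: 0% = IMP-1 with DMSO and 100% = DMSO wells lacking enzyme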
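System: purified IMP-1 / Input: IMP-1 dispensed at 0.2 nM / Medium: 50 mM HEPES pH 7.1, 50 µM ZnSO4, 0.05% Brij 35 / Timing: 15 min enzyme–compound preincubation, then 25 min nitrocefin reaction, 25 °C / Technique: plate fluorescence quenching by hydrolysis product, ex 480/em 530 nm / Repeats: singlicate testing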
PolyA inhibitor: yeast polyadenylation inhibition; hit rate 0.02% among 300,000; activity score, % at 12 µM; S. cerevisiae SKY197-pL101 polyadenylation reporter, beta-gal luminescence; efflux-impaired pdr1/pdr3 knockout yeast; score 100 = 6 SD above DMSO;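 active = lowest replicate activity score at least 50, where 100 means six control SD above control mean; inconclusive = lowest score under 50 but half or more replicates reach 50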;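 note: yeast exposed to compound for 9 h at 30 °C; higher score means more reporter readthrough which indicates perturbed polyadenylation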
The depositor's hits bear a star.

How did CC(Oc1cc2oc(=O)c3c(c2cc1Cl)CCCC3)C(=O)NCc1cccnc1 (stereo not drawn) do in these assays?
SUMO Mot1 rescue: -10.1; VIM-2 inhibitor: 7.2; NALP3 yeast inh: -4.6; NALP1 yeast inh: 19.2; IMP-1 inhibitor: -1.2; PolyA inhibitor: 12.4

How did CCn1c(=O)c(C(C)=O)nc2ccccc21 do in these assays?
SUMO Mot1 rescue: -8.9; VIM-2 inhibitor: -0.3; NALP3 yeast inh: 9.0; NALP1 yeast inh: 8.8; IMP-1 inhibitor: 5.9*; PolyA inhibitor: 0.1

How did Cc1cccc(C)c1NC(=O)c1cnn(-c2ccccc2)c1C do in these assays?
SUMO Mot1 rescue: 6.9; VIM-2 inhibitor: 1.5; NALP3 yeast inh: 24.4; NALP1 yeast inh: 7.9; IMP-1 inhibitor: 0.8; PolyA inhibitor: 4.2

Results for C#CCOCCOCCOCCNc1nc(N2CCN(C(=O)[C@H](CCC(=O)O)n3cc(C(N)Cc4ccc(O)cc4)nn3)CC2)nc(N2CCN(C(=O)[C@H](CCC(=O)O)n3cc(C(N)[C@H](C)CC)nn3)CC2)n1 (stereo partly drawn) ?
SUMO Mot1 rescue: -23.7; VIM-2 inhibitor: -0.5; NALP3 yeast inh: 15.4; NALP1 yeast inh: 0.5; IMP-1 inhibitor: 5.2*; PolyA inhibitor: 0.0

Results for Cc1ccc(Nc2cc(C)nc3nc(C)nn23)cc1 ?
SUMO Mot1 rescue: -2.2; VIM-2 inhibitor: 7.5; NALP3 yeast inh: 10.7; NALP1 yeast inh: 19.6; IMP-1 inhibitor: -4.7; PolyA inhibitor: -10.8

How did CC(=O)c1ccc(Nc2cc(C)nc3c(C)cc(C)cc23)cc1 do in these assays?
SUMO Mot1 rescue: -13.9; VIM-2 inhibitor: 8.0*; NALP3 yeast inh: -0.1; NALP1 yeast inh: 24.8; IMP-1 inhibitor: -2.5; PolyA inhibitor: -9.4

Results for CN(C)CCNC(=O)c1sc2nc(-c3ccccc3)cc(C(F)(F)F)c2c1N ?
SUMO Mot1 rescue: 14.9; VIM-2 inhibitor: 11.8*; NALP3 yeast inh: 16.9; NALP1 yeast inh: 21.1; IMP-1 inhibitor: -1.5; PolyA inhibitor: -11.0

What do the screens show for `CC1CCCN(C(=O)c2cc3ccccc3cc2O)C1` (stereo not drawn)?
SUMO Mot1 rescue: -0.5; VIM-2 inhibitor: -2.3; NALP3 yeast inh: -2.2; NALP1 yeast inh: 17.2; IMP-1 inhibitor: -2.1; PolyA inhibitor: 4.8

How did Cc1cc(C)nc(N(C#N)CN2C(=O)c3ccccc3S2(=O)=O)n1 do in these assays?
SUMO Mot1 rescue: -4.3; VIM-2 inhibitor: 4.0; NALP3 yeast inh: 14.3; NALP1 yeast inh: -1.2; IMP-1 inhibitor: 8.8*; PolyA inhibitor: 7.8

How did Cc1ccc(CNC(=O)c2ccc3c(c2)NC(=O)CS3)cc1 do in these assays?
SUMO Mot1 rescue: -6.2; VIM-2 inhibitor: -5.0; NALP3 yeast inh: 2.4; NALP1 yeast inh: 0.3; IMP-1 inhibitor: -2.0; PolyA inhibitor: -21.0

Results for CCN(CC)CC(C(=O)N(CC)CC)P(=O)(c1ccccc1)c1ccccc1 (stereo not drawn) ?
SUMO Mot1 rescue: -5.6; VIM-2 inhibitor: -0.9; NALP3 yeast inh: 21.1; NALP1 yeast inh: 41.6*; IMP-1 inhibitor: -2.5; PolyA inhibitor: 31.8

Results for O=C(NCCN1CCOCC1)c1cc2cc([N+](=O)[O-])ccc2s1 ?
SUMO Mot1 rescue: -13.2; VIM-2 inhibitor: -2.5; NALP3 yeast inh: -9.3; NALP1 yeast inh: 13.7; IMP-1 inhibitor: -1.4; PolyA inhibitor: -2.7

Results for Cc1noc(C)c1NC(=O)Nc1ccc2c(c1)C(=O)N([C@H](C)CO)C[C@H](C)[C@@H](CN(C)C(=O)NC1CCCCC1)O2 ?
SUMO Mot1 rescue: -2.6; NALP3 yeast inh: 23.4

How did O=C(/C=C/c1ccco1)NC(=S)Nc1cccc(C(=O)O)c1 do in these assays?
SUMO Mot1 rescue: -22.4; VIM-2 inhibitor: -4.3; NALP3 yeast inh: 2.4; NALP1 yeast inh: 7.2; IMP-1 inhibitor: 8.9*; PolyA inhibitor: 7.1

How did Cc1nc2c3ccccc3nc(NNC(=O)CCC(=O)NC3CCCC3)n2n1 do in these assays?
SUMO Mot1 rescue: -12.5; VIM-2 inhibitor: -4.4; NALP3 yeast inh: -14.1; NALP1 yeast inh: 6.2; IMP-1 inhibitor: -4.2; PolyA inhibitor: 6.0

Results for C#CCOCCOCCOCCNc1nc(N2CCN(C(=O)[C@H](CCC(=O)O)n3cc(C(N)Cc4ccc(O)cc4)nn3)CC2)nc(N2CCN(C(=O)[C@H](Cc3ccc(O)cc3)n3cc(C(N)[C@H](C)CC)nn3)CC2)n1 (stereo partly drawn) ?
NALP3 yeast inh: 10.4; PolyA inhibitor: 13.5

How did Cc1cc(NCc2ccccc2)n2ncc(-c3ccccc3)c2n1 do in these assays?
SUMO Mot1 rescue: 6.7; VIM-2 inhibitor: -2.6; NALP3 yeast inh: 20.8; NALP1 yeast inh: 17.3; IMP-1 inhibitor: -4.1; PolyA inhibitor: 9.8

How did CCOCCCNC(=O)c1c(-c2ccccc2)noc1C do in these assays?
SUMO Mot1 rescue: 338.0*; VIM-2 inhibitor: 3.2; NALP3 yeast inh: -2.7; NALP1 yeast inh: -5.9; IMP-1 inhibitor: 0.6; PolyA inhibitor: 1.6

Results for O=C1NCCN/C1=C\C(=O)c1ccc(Cl)cc1 ?
SUMO Mot1 rescue: -8.8; VIM-2 inhibitor: -1.4; NALP3 yeast inh: 16.3; NALP1 yeast inh: 39.3*; IMP-1 inhibitor: -2.2; PolyA inhibitor: 27.1

How did O=[N+]([O-])c1cc(C(F)(F)F)ccc1NC1CCN(Cc2ccccc2)C1 (stereo not drawn) do in these assays?
SUMO Mot1 rescue: 262.2*; VIM-2 inhibitor: -1.5; NALP3 yeast inh: 30.6; NALP1 yeast inh: 4.4; IMP-1 inhibitor: -2.5; PolyA inhibitor: -33.4

Results for CSc1nncc(/C(C)=N\Nc2ccccc2)n1 ?
SUMO Mot1 rescue: 297.3*; VIM-2 inhibitor: -2.5; NALP3 yeast inh: 45.7; NALP1 yeast inh: 15.0; IMP-1 inhibitor: -3.0; PolyA inhibitor: -15.7

How did CC(Oc1cc2oc(=O)c3c(c2cc1Cl)CCC3)C(=O)NCc1cccnc1 (stereo not drawn) do in these assays?
SUMO Mot1 rescue: 14.1; VIM-2 inhibitor: 10.7*; NALP3 yeast inh: -4.7; NALP1 yeast inh: -4.4; IMP-1 inhibitor: -3.3; PolyA inhibitor: 14.2

Results for CCOC(=O)N1CCN(C(=O)COC(=O)CN(C)S(=O)(=O)c2ccc(NC(C)=O)cc2)CC1 ?
SUMO Mot1 rescue: -2.5; VIM-2 inhibitor: -1.4; NALP3 yeast inh: -7.9; NALP1 yeast inh: 23.2; IMP-1 inhibitor: -1.9; PolyA inhibitor: 6.6

Results for COCc1cc(C)nc(N2CCN(Cc3ccccc3)CC2)c1C#N ?
SUMO Mot1 rescue: -19.9; VIM-2 inhibitor: -2.1; NALP3 yeast inh: 10.0; NALP1 yeast inh: 41.3*; IMP-1 inhibitor: -2.2; PolyA inhibitor: 11.3

How did NC(=O)Nc1ccc(Nc2ccccc2)cc1 do in these assays?
SUMO Mot1 rescue: 11.6; VIM-2 inhibitor: -2.2; NALP3 yeast inh: 9.5; NALP1 yeast inh: 8.0; IMP-1 inhibitor: -3.0; PolyA inhibitor: 19.9

High-throughput results from PubChem BioAssay.
